# Results published in ChEMBL document CHEMBL4689842, “EUbOPEN Chemogenomics Library wave 1” (2021).
# “And” between values parts separate entries of the source, which are not always exact repeats. Equal values may be shown once.
# Test system: Fibroblast
# Assay: Multiplex assay against human fibroblast
# Type: toxicity, cell-based
# Procedure, shortened: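 Live cells were stained at seeding with Hoechst33342, BioTracker Green Microtubule Cytoskeleton Dye, MitoTracker Red and Annexin V Alexa Fluor 680, then imaged on a CQ1 microscope at 37°C and 5% CO2 after compound addition. CellPathfinder machine-learning gating split cells into Hoechst high-intensity objects or normal cells. Normal cells were split into healthy, pyknosed or fragmented nuclei, and pyknosed cells into mitotic or apoptotic. Tubulin, mitochondrial-mass and membrane-permeability phenotypes are per cents of healthy-nucleus cells.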
# [1] = 12 h, 1 µM, compound concentration 1 uM, replicate 1
# [2] = 12 h, 1 µM, compound concentration 1 uM, replicate 2
# [3] = 12 h, 10 µM, compound concentration 10 uM, replicate 1
# [4] = 12 h, 10 µM, compound concentration 10 uM, replicate 2
# [5] = 24 h, 1 µM, compound concentration 1 uM, replicate 1
# [6] = 24 h, 1 µM, compound concentration 1 uM, replicate 2
# [7] = 24 h, 10 µM, compound concentration 10 uM, replicate 1
# [8] = 24 h, 10 µM, compound concentration 10 uM, replicate 2
# [9] = 48 h, 10 µM, compound concentration 10 uM, replicate 1
# [10] = 48 h, 10 µM, compound concentration 10 uM, replicate 2
# [11] = 12 h, 0 µM, compound concentration 0 uM, replicate 1
# [12] = 12 h, 0 µM, compound concentration 0 uM, replicate 2
# [13] = 24 h, 0 µM, compound concentration 0 uM, replicate 1
# [14] = 24 h, 0 µM, compound concentration 0 uM, replicate 2
smiles,measurement,setting,value
COCC(=O)NC/C=C/c1ccc2ncnc(Nc3ccc(Oc4ccc(C)nc4)c(C)c3)c2c1 [CP-724714],Population Apoptotic (%),[1],52% and 82%
same,Population Fragmented Nuclei (%),[1],30% and 25%
same,Population Healthy Nuclei (%),[1],51% and 59%
same,Population Hoechst High Intensity Objects (%),[1],14% and 12%
same,Population Membrane Permeable-Phenotype (%),[1],29% and 10%
same,Population Mitotic Cells (%),[1],47% and 17%
same,Population Normal (%),[1],85% and 87%
same,Population Pyknosed Nuclei (%),[1],18%
same,Total Cell Count,[1],245 and 254
same,Population Fragmented Nuclei (%),[2],50% and 54%
same,Population Healthy Nuclei (%),[2],33% and 20%
same,Population Hoechst High Intensity Objects (%),[2],27% and 42%
same,Population Membrane Permeable-Phenotype (%),[2],22% and 11%
same,Population Normal (%),[2],72% and 57%
same,Population Pyknosed Nuclei (%),[2],15% and 25%
same,Population Tubulin-Different-Phenotype (%),[2],22% and 44%
same,Total Cell Count,[2],73 and 76
same,Population Apoptotic (%),[3],51%
same,Population Fragmented Nuclei (%),[3],33%
same,Population Healthy Nuclei (%),[3],37%
same,Population Hoechst High Intensity Objects (%),[3],14%
same,Population Membrane Permeable-Phenotype (%),[3],14%
same,Population Mitochondria Different-Phenotype (%),[3],50%
same,Population Mitotic Cells (%),[3],48%
same,Population Normal (%),[3],85%
same,Population Pyknosed Nuclei (%),[3],29%
same,Population Tubulin-Different-Phenotype (%),[3],87%
same,Total Cell Count,[3],148
same,Population Apoptotic (%),[4],80%
same,Population Fragmented Nuclei (%),[4],18%
same,Population Healthy Nuclei (%),[4],63%
same,Population Hoechst High Intensity Objects (%),[4],11%
same,Population Membrane Permeable-Phenotype (%),[4],37%
same,Population Mitochondria Different-Phenotype (%),[4],94%
same,Population Mitotic Cells (%),[4],20%
same,Population Normal (%),[4],88%
same,Population Pyknosed Nuclei (%),[4],18%
same,Population Tubulin-Different-Phenotype (%),[4],100%
same,Total Cell Count,[4],62
same,Population Apoptotic (%),[5],58% and 59%
same,Population Fragmented Nuclei (%),[5],30% and 19%
same,Population Healthy Nuclei (%),[5],51% and 62%
same,Population Hoechst High Intensity Objects (%),[5],14% and 11%
same,Population Mitotic Cells (%),[5],41% and 40%
same,Population Normal (%),[5],85% and 88%
same,Population Pyknosed Nuclei (%),[5],17% and 18%
same,Total Cell Count,[5],243 and 259
same,Population Apoptotic (%),[6],37% and 77%
same,Population Fragmented Nuclei (%),[6],55% and 57%
same,Population Healthy Nuclei (%),[6],31% and 21%
same,Population Hoechst High Intensity Objects (%),[6],24% and 51%
same,Population Membrane Permeable-Phenotype (%),[6],16% and 11%
same,Population Mitochondria Different-Phenotype (%),[6],22% and 33%
same,Population Mitotic Cells (%),[6],62% and 22%
same,Population Normal (%),[6],75% and 48%
same,Population Pyknosed Nuclei (%),[6],13% and 21%
same,Total Cell Count,[6],77 and 86
same,Population Apoptotic (%),[7],57%
same,Population Fragmented Nuclei (%),[7],34%
same,Population Healthy Nuclei (%),[7],34%
same,Population Hoechst High Intensity Objects (%),[7],14%
same,Population Membrane Permeable-Phenotype (%),[7],16%
same,Population Mitochondria Different-Phenotype (%),[7],69%
same,Population Mitotic Cells (%),[7],42%
same,Population Normal (%),[7],85%
same,Population Pyknosed Nuclei (%),[7],30%
same,Population Tubulin-Different-Phenotype (%),[7],95%
same,Total Cell Count,[7],144
same,Population Apoptotic (%),[8],60%
same,Population Fragmented Nuclei (%),[8],16%
same,Population Healthy Nuclei (%),[8],54%
same,Population Hoechst High Intensity Objects (%),[8],11%
same,Population Membrane Permeable-Phenotype (%),[8],51%
same,Population Mitochondria Different-Phenotype (%),[8],96%
same,Population Mitotic Cells (%),[8],40%
same,Population Normal (%),[8],88%
same,Population Pyknosed Nuclei (%),[8],28%
same,Population Tubulin-Different-Phenotype (%),[8],100%
same,Total Cell Count,[8],60
same,Population Apoptotic (%),[9],77%
same,Population Fragmented Nuclei (%),[9],35%
same,Population Healthy Nuclei (%),[9],44%
same,Population Hoechst High Intensity Objects (%),[9],14%
same,Population Membrane Permeable-Phenotype (%),[9],10%
same,Population Mitochondria Different-Phenotype (%),[9],41%
same,Population Mitotic Cells (%),[9],22%
same,Population Normal (%),[9],85%
same,Population Pyknosed Nuclei (%),[9],20%
same,Population Tubulin-Different-Phenotype (%),[9],86%
same,Total Cell Count,[9],154
same,Population Apoptotic (%),[10],40%
same,Population Fragmented Nuclei (%),[10],34%
same,Population Healthy Nuclei (%),[10],61%
same,Population Hoechst High Intensity Objects (%),[10],8%
same,Population Membrane Permeable-Phenotype (%),[10],14%
same,Population Mitochondria Different-Phenotype (%),[10],34%
same,Population Mitotic Cells (%),[10],60%
same,Population Normal (%),[10],91%
same,Population Pyknosed Nuclei (%),[10],3%
same,Population Tubulin-Different-Phenotype (%),[10],94%
same,Total Cell Count,[10],163
CCNc1cc(N[C@H]2CC[C@H](O)CC2)nc(Nc2ccc3c(ccn3Cc3ccccc3)c2)n1,Population Apoptotic (%),[11],55%
same,Population Fragmented Nuclei (%),[11],24%
same,Population Healthy Nuclei (%),[11],52%
same,Population Hoechst High Intensity Objects (%),[11],26%
same,Population Membrane Permeable-Phenotype (%),[11],0%
same,Population Mitotic Cells (%),[11],44%
same,Population Normal (%),[11],73%
same,Population Pyknosed Nuclei (%),[11],22%
same,Population Tubulin-Different-Phenotype (%),[11],38%
same,Total Cell Count,[11],280
same,Population Apoptotic (%),[12],60%
same,Population Fragmented Nuclei (%),[12],40%
same,Population Healthy Nuclei (%),[12],48%
same,Population Hoechst High Intensity Objects (%),[12],47%
same,Population Membrane Permeable-Phenotype (%),[12],4%
same,Population Mitochondria Different-Phenotype (%),[12],41%
same,Population Mitotic Cells (%),[12],40%
same,Population Normal (%),[12],52%
same,Population Pyknosed Nuclei (%),[12],10%
same,Population Tubulin-Different-Phenotype (%),[12],41%
same,Total Cell Count,[12],94
same,Population Apoptotic (%),[1],76%
same,Population Fragmented Nuclei (%),[1],45%
same,Population Healthy Nuclei (%),[1],47%
same,Population Hoechst High Intensity Objects (%),[1],20%
same,Population Membrane Permeable-Phenotype (%),[1],2%
same,Population Mitochondria Different-Phenotype (%),[1],11%
same,Population Mitotic Cells (%),[1],23%
same,Population Normal (%),[1],79%
same,Population Pyknosed Nuclei (%),[1],7%
same,Population Tubulin-Different-Phenotype (%),[1],12%
same,Total Cell Count,[1],286
same,Population Apoptotic (%),[2],66%
same,Population Fragmented Nuclei (%),[2],67%
same,Population Healthy Nuclei (%),[2],29%
same,Population Hoechst High Intensity Objects (%),[2],50%
same,Population Membrane Permeable-Phenotype (%),[2],8%
same,Population Mitochondria Different-Phenotype (%),[2],17%
same,Population Mitotic Cells (%),[2],33%
same,Population Normal (%),[2],49%
same,Population Pyknosed Nuclei (%),[2],3%
same,Population Tubulin-Different-Phenotype (%),[2],34%
same,Total Cell Count,[2],160
same,Population Apoptotic (%),[13],71%
same,Population Fragmented Nuclei (%),[13],21%
same,Population Healthy Nuclei (%),[13],45%
same,Population Hoechst High Intensity Objects (%),[13],38%
same,Population Mitochondria Different-Phenotype (%),[13],65%
same,Population Mitotic Cells (%),[13],28%
same,Population Normal (%),[13],61%
same,Population Pyknosed Nuclei (%),[13],32%
same,Population Tubulin-Different-Phenotype (%),[13],50%
same,Total Cell Count,[13],257
same,Population Apoptotic (%),[14],90%
same,Population Fragmented Nuclei (%),[14],60%
same,Population Healthy Nuclei (%),[14],21%
same,Population Hoechst High Intensity Objects (%),[14],40%
same,Population Membrane Permeable-Phenotype (%),[14],0%
same,Population Mitochondria Different-Phenotype (%),[14],83%
same,Population Mitotic Cells (%),[14],10%
same,Population Normal (%),[14],59%
same,Population Pyknosed Nuclei (%),[14],18%
same,Population Tubulin-Different-Phenotype (%),[14],33%
same,Total Cell Count,[14],92
same,Population Apoptotic (%),[5],76%
same,Population Fragmented Nuclei (%),[5],45%
same,Population Healthy Nuclei (%),[5],44%
same,Population Hoechst High Intensity Objects (%),[5],21%
same,Population Membrane Permeable-Phenotype (%),[5],0%
same,Population Mitochondria Different-Phenotype (%),[5],10%
same,Population Mitotic Cells (%),[5],24%
same,Population Normal (%),[5],78%
same,Population Pyknosed Nuclei (%),[5],10%
same,Population Tubulin-Different-Phenotype (%),[5],10%
same,Total Cell Count,[5],313
same,Population Apoptotic (%),[6],100%
same,Population Fragmented Nuclei (%),[6],58%
same,Population Healthy Nuclei (%),[6],40%
same,Population Hoechst High Intensity Objects (%),[6],53%
same,Population Membrane Permeable-Phenotype (%),[6],3%
same,Population Mitochondria Different-Phenotype (%),[6],50%
same,Population Mitotic Cells (%),[6],0%
same,Population Normal (%),[6],46%
same,Population Pyknosed Nuclei (%),[6],1%
same,Population Tubulin-Different-Phenotype (%),[6],53%
same,Total Cell Count,[6],152
